Laboratory results from ChEMBL document CHEMBL2010774, “Cytotoxic apigenin derivatives from Chrysopogon aciculatis” (J Nat Prod, 2012).

Experiments:
Assay type in all cases: functional, cell-based
[1] = system: CCRF-CEM; assay: Cytotoxicity against human CEM cells after 48 hrs by alamar blue assay
In short: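 CEM, a human leukemia cell line.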

[2] = system: MCF7; assay: Cytotoxicity against human MCF7 cells after 48 hrs by alamar blue assay; conditions: MCF7, 48 h
In short: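 MCF-7, a human breast cancer cell line.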

[3] = system: HT-29; assay: Cytotoxicity against human HT-29 cells after 48 hrs by alamar blue assay; conditions: HT-29, 48 h
In short: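 HT-29, a human colon cancer cell line.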

[4] = system: NCI-H460; assay: Cytotoxicity against human NCI-H460 cells after 48 hrs by alamar blue assay; conditions: NCI-H460, 48 h
In short: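 H460, a human lung cancer cell line.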

Row | Structure (SMILES) | IC50 [1] | IC50 [2] | IC50 [3] | IC50 [4]
1 | C[C@H]1O[C@@H](c2c(O)cc(O)c3c(=O)cc(-c4ccc(O)cc4)oc23)C[C@H](O)[C@@H]1O | 4.42 µM | 6.35 µM | 25.3 µM | 18.2 µM
2 | C[C@H]1O[C@@H](c2c(O)cc(O)c3c(=O)cc(-c4ccc(O)cc4)oc23)C[C@H](O)[C@H]1O | 2.58 µM | 75 µM | 10 µM | 12 µM
3 | COc1cccc2c1C(=O)c1c(O)c3c(c(O)c1C2=O)C[C@@](O)(C(=O)CO)C[C@@H]3O[C@H]1C[C@H](N)[C@H](O)[C@H](C)O1 [DOXORUBICIN] | – | 2.5 µM | 6.04 µM | –
4 | COc1cc(O)c2c(=O)cc(-c3ccc(O)cc3)oc2c1[C@H]1C[C@H](O)[C@H](O)[C@@H](C)O1 [ACICULATIN] | 2.65 µM | 3.16 µM | 26 µM | 46.9 µM
5 | COc1cc(O)c2c(=O)cc(-c3ccc(O)cc3)oc2c1[C@H]1CC(=O)[C@H](O)[C@@H](C)O1 [ACICULATINONE] | 13.3 µM | 18.4 µM | 11.6 µM | 18.1 µM
6 | COc1cc(O)c2c(=O)cc(-c3ccc(O[C@@H]4O[C@H](CO)[C@@H](O)[C@H](O)[C@H]4O)cc3)oc2c1[C@H]1C[C@H](O)[C@H](O)[C@@H](C)O1 | > 100 µM | > 100 µM | > 100 µM | > 100 µM
